NF-kB expr up – activators of NF-kB expression in neurons, primary screen, cell-based, HTS | human neuronal cells, NF-kB reporter expression; active compounds read high | fold change at 12.5 µM | 1.6% of 190,000 active; in the data active = fold change above about 3.3
APP 5'UTR act – activators of APP 5'UTR luciferase reporter, primary screen, SH-SY5Y cells | AID 1276, 2008 | activation, % at 2 µM | 1% of 190,000 active | SH-SY5Y APP 5'UTR luciferase reporter, luminescence; zero percent = DMSO vehicle wells;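 active = activation above a set limit, based on mean plus 3 SD of controls, cut at about 140% in these data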
STAT1 activator – STAT1 signaling activators, primary screen, cell-based, HTS, luciferase reporter; 2.6% of 200,000 active; activation (% of control), % at 5.5 µM; NIH 3T3 STAT1-luciferase reporter, IFN-gamma, luminescence; 100% = IFN-gamma alone, no compound;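 active = activation above the screen-wide mean activation plus 3 SD, cut at about 130% in these data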
STAT3 activator – IL-6 driven STAT3 reporter potentiators, primary screen, U3A cells, luciferase, luminescence, MLSCN library; IL-6 STAT3-luciferase reporter; 100% = signal with IL-6 EC80 alone; activation (% of control), % at 5.6 µM; 0.91% of 190,000 active;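 active = activation above the screen-wide mean of compound activation plus 3 SD, cut at about 130% in these data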
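Material: human STAT1-deficient U3A cells with stable STAT3-luciferase reporter / Probe or stimulus: IL-6 stimulus at 33 ng/mL final / Schedule: 1 h compound pre-exposure, 6 h IL-6 stimulation, 37 °C / Technique: luminescence / Read-out basis: percent of IL-6-only median luminescence / Control set: IL-6-only high control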
STAT1 blocker – STAT1 signaling inhibitors, primary screen, cell-based, HTS, luciferase reporter | 0.35% of 200,000 active | inhibition, % at 5.5 µM | NIH 3T3 STAT1-luciferase reporter, IFN-gamma, luminescence | AID 920, 2007;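 active = inhibition above a set limit, the mean inhibition across all tested compounds plus 3 SD, cut at about 34% in these data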
STAT3 inh – IL-6 driven STAT3 reporter inhibitors, primary screen, U3A cells, luciferase, luminescence, MLSCN library; AID 862, 2007; IL-6 STAT3-luciferase reporter; host cell line lacks STAT1; inhibition, % at 5.5 µM; 0.89% of 190,000 active;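 active = inhibition above the mean inhibition across all screened compounds plus 3 SD, cut at about 44% in these data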
Large screens that a line does not name were inactive. Rows were chosen to be rich in hits. Some 4.9% of all compounds tested hit in one or more screens of this group.

COc1ccc(SCC(=O)Nc2ccc(N3CCN(C)CC3)c(F)c2)cc1	none
Cc1nn(-c2nc3ccccc3s2)c(C)c1Oc1ccccc1O	APP 5'UTR act 184.4
CCOC(=O)c1cnn2cc(-c3[nH]ncc3[N+](=O)[O-])cnc12	none
CC1(C)C2CC=C(/C=N/NC(=S)Nc3cccnc3)C1C2 (configuration not stated)	none
O=c1sc(N2CCN(c3ccccc3F)CC2)nc2ccsc12	NF-kB expr up 3.58, STAT1 activator 139.4
CCOC(=O)c1ccc(N/C=C/C(=O)c2ccc(OC)c(OC)c2)cc1	none
CN(C)S(=O)(=O)c1ccc(NC(=O)COc2ncnc3c2cnn3-c2ccccc2)cc1	none
CCCSc1ccc2nc(-c3ccccc3)cn2c1	STAT1 blocker 79, STAT3 inh 103
CCC(C)(C)NC(=O)C(c1cccnc1)N(CCOC)C(=O)Cn1nnc2ccccc21 (configuration not stated)	none
Cc1ccc2sc(-c3ccc(NC(=O)CCN4C(=O)c5ccccc5C4=O)cc3)nc2c1	APP 5'UTR act 162, STAT1 activator 150
CN(C)S(=O)(=O)c1cccc(C(=O)OCC(=O)Nc2sccc2C#N)c1	STAT3 activator 133.8
COc1cc(SC)ccc1C(=O)Nc1ccc(C)cc1	NF-kB expr up 6.6, APP 5'UTR act 184, STAT1 activator 146
Cc1cccc(N=C2NN=C(c3ccccc3F)CS2)c1C	none
CC(C)COc1ccc(C(=O)Nc2ccc([N+](=O)[O-])cc2)cc1	none
CN(C(=O)c1ccco1)c1nc2c(s1)CCCC2	NF-kB expr up 4.06, APP 5'UTR act 162.5, STAT1 activator 130.1
c1ccc(CSc2ncn(-c3ccccc3)n2)cc1	NF-kB expr up 4.3, STAT1 activator 144
CN(C(=O)COc1ccc(Cl)cc1)c1nnc(C23CC4CC(CC(C4)C2)C3)s1	none (no result: STAT3 activator, STAT3 inh)
Cc1nnc(SCC(=O)Nc2cccc(S(=O)(=O)N(C)c3ccccc3)c2)s1	none
Cc1nc2c3cnn(-c4ccc(C)c(C)c4)c3ncn2n1	NF-kB expr up 4.26, STAT1 activator 148.2 (no result: APP 5'UTR act)
CN=c1scc(-c2ccccc2F)n1/N=C/c1ccc(O)c(O)c1O	STAT1 blocker 87.4, STAT3 inh 50.5
COc1cc(SC)ccc1C(=O)OCC(=O)NC1CC1	none
COc1cccc2sc(Nc3nc(-c4ccccn4)cs3)nc12	STAT1 activator 136.3
CCOC(=O)c1ccc(NC(=O)Nc2ccccn2)cc1	STAT1 activator 150.6
O=C(O)c1ccc(N=NNc2cccc([N+](=O)[O-])c2)cc1	NF-kB expr up 4.07, STAT1 activator 142.8
COc1ccc2cc(C(N)=O)c(=Nc3ccc(C)cc3)oc2c1	STAT1 activator 138
O=C(NCc1ccc(-c2nc3ccccc3s2)cc1)c1ccc(Br)o1	STAT1 activator 137.0
CCNc1ccc(P(=O)(c2ccccc2)c2ccccc2)cc1	none
O=C(Cn1cnc2ccccc2c1=O)Nc1ccc2c(c1)OCCO2	STAT1 activator 130.5
O=C1CCN(C(=O)/C=C/c2ccccc2)c2ccccc21	STAT1 activator 129.3
CC(=O)c1cccc(NC(=S)NC(=O)C(C)C)c1	none
CCN1/C(=C/C(C)=C/c2sc3ccccc3[n+]2CC)Sc2ccccc21	STAT1 blocker 45.1, STAT3 inh 95.9
CC(=O)c1c(C)[nH]c(C(=O)CN2C(=O)NC(C)(c3ccc(C)cc3)C2=O)c1C (configuration not stated)	none
CCC(=O)Oc1ccc(C(=O)Nc2ccc([N+](=O)[O-])cc2)cc1	STAT1 activator 133.9
Cn1nccc1C(=O)N1CCc2c([nH]c3ccccc23)C1c1ccc(F)cc1 (configuration not stated)	none
COc1ccc(-c2nnc(SC(C)C(=O)Nc3cccc(Cl)c3)o2)cc1 (configuration not stated)	NF-kB expr up 5.6, APP 5'UTR act 219
O=c1c2ccccc2nc2ccc(NCc3cccs3)nn12	NF-kB expr up 3.42
O=C(CSc1nc2ccccc2o1)Nc1ccc(N2CCOCC2)c(Cl)c1	APP 5'UTR act 193.7
O=C(CCS(=O)(=O)Cc1ccccc1F)NCc1ccccc1Cl	none
O=C(CCl)N=c1sccn1Cc1cccc2ccccc12	STAT1 blocker 92.1, STAT3 inh 81.3
CCOC(=O)c1nn(-c2ccc(Br)cc2)cc1C(=O)c1cccc2ccccc12	NF-kB expr up 6.4
COc1ccc(S(=O)(=O)CCC(=O)NCCc2ccc(C)cc2)cc1	none
O=C(CSc1ccccn1)N1CCc2ccccc21	NF-kB expr up 3.5, STAT1 activator 133
Cc1ccc(-c2nn(-c3ccccc3)cc2C(=O)Nc2ccc(C(=O)O)cc2)cc1	STAT1 activator 130.5
Cc1ccc2occ(/C=C/C(=O)c3ccccc3O)c(=O)c2c1	none
N#C/C(C(=O)Oc1ccccc1)=C1\C=CC=CN1	STAT1 activator 141.8
Cc1c(CN(C)C)c2c(n1Cc1ccccc1)C(=O)c1ccc(Br)cc1-2	none
CCN(CC)CCOC(=O)c1ccc(NC(=O)c2ccc(Cl)c(S(=O)(=O)N3CCCCCC3)c2)cc1	none
COc1cc(OC)cc(-c2nc(-c3ccccc3)no2)c1	none (no result: APP 5'UTR act)
Cc1cnc(C(=O)Nc2ccc(F)c(F)c2)cn1	none
CCOC(=O)CC(=O)Nc1nc2ccccc2s1	none
CNC(=S)N1N=C(c2ccc(C)cc2)CC1c1ccc(Cl)cc1 (configuration not stated)	NF-kB expr up 4.45
O=c1c2cc(-c3ccccc3)sc2nc2n1CCC2	NF-kB expr up 4.24, APP 5'UTR act 187.2, STAT1 activator 139.3
Cc1cc(O)ccc1N/C=C/c1onc(C)c1[N+](=O)[O-]	APP 5'UTR act 162.1, STAT1 activator 134.6
CCC(=O)Nc1ccc(NC(=O)/C=C/c2ccc(Cl)cc2)cc1	none
COC(=O)c1ccc(Oc2nc(NC(C)(C)C)nc(N3CCOCC3)n2)cc1	none
Cc1cccnc1NC(=O)c1c(O)c2cccc3c2n(c1=O)CCC3	none
Cn1/c(=N/N=C/c2ccc(N3CCOCC3)cc2)sc2ccccc21	STAT1 activator 129.0
Cc1cccc(NC(=O)Nc2cccc(C)n2)n1	none
CC1=C(C(=O)N(C)C)C(c2ccc(C)s2)NC(=S)N1 (configuration not stated)	none
COc1ccc2nc(NC(=O)Cc3cccs3)sc2c1	STAT1 activator 135.6
CN(C)S(=O)(=O)c1ccc(C(=O)Nc2ccc(Cl)cc2)cc1	none
Cc1c(/C=C/C(=O)c2ccccc2O)cnn1C	NF-kB expr up 3.9
COC(=O)c1ccccc1NC(=O)CSc1nc(C)cc(C)n1	none

Bioassay records (PubChem)
